# Reference: ChEMBL document CHEMBL3627671, “Novel derivatives of nitro-substituted salicylic acids: Synthesis, antimicrobial activity and cytotoxicity” (Bioorg Med Chem, 2015)
# Legend:
# [1] = test system: Candida tropicalis; test: Antifungal activity against Candida tropicalis 156 after 24 hrs by microdilution broth method; assay type: functional; details: Candida tropicalis, 156, 24 h
# Outline: (§1)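 CLSI M27-A3 broth microdilution in RPMI 1640 with glutamine, buffered to pH 7.0 with MOPS; DMSO diluent. Yeast inoculum 5 × 10^3 ± 0.2 CFU/mL. Moulds grown on Sabouraud agar 3–10 days before spore harvest, final inoculum 0.5-5 × 10^4 CFU/mL, checked in a Bürker chamber. Incubated dark, humid, 35 °C, read at 24 and 48 h visually and at 540 nm. MIC taken as ≥80% (yeasts) or ≥50% (filamentous) growth reduction versus control.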
# [2] = test system: Lichtheimia corymbifera; test: Antifungal activity against Absidia corymbifera 272 after 24 hrs by microdilution broth method; assay type: functional; details: Lichtheimia corymbifera, 272, 24 h; outline: as §1
# [3] = test system: Mycobacterium avium; test: Antimycobacterial activity against Mycobacterium avium 330/80 after 21 days; assay type: functional; details: 330/80, 504 h
# [4] = test system: Mycobacterium tuberculosis; test: Antimycobacterial activity against Mycobacterium tuberculosis H37Rv 331/88 after 21 days; assay type: functional; details: H37Rv 331/88, 504 h
# [5] = test system: Mycobacterium kansasii; test: Antimycobacterial activity against Mycobacterium kansasii 6509/96 after 7 days; assay type: functional; details: 6509/96, 168 h
# Outline: (§2)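 Šula's semisynthetic medium micromethod at 37 °C, read after 7, 14 and 21 days. The 1.0 McFarland suspension was diluted 10^-4. MIC determined. 6509/96 is a clinical isolate.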
# [6] = test system: Klebsiella pneumoniae; test: Antibacterial activity against Klebsiella pneumoniae D 11750/08 after 48 hrs by microdilution broth method; assay type: functional; details: D 11750/08, 48 h
# Outline: (§3)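 Mueller-Hinton broth microdilution (modified M07-A07), pH 7.4 (±0.2). Compounds dissolved in DMSO, tested at final 500 to 0.49 µmol/L. Inoculum in sterile water matched to 0.5 McFarland. Incubated in the dark, humid atmosphere, 35 °C, read at 24 and 48 h visually and at 540 nm. MIC taken as ≥95% growth reduction (IC95) versus control.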
# [7] = Selectivity index, ratio of CI50 for human HepG2 cells to MIC100 for Mycobacterium tuberculosis H37Rv 331/88
# [8] = test system: Mycobacterium kansasii; test: Antimycobacterial activity against Mycobacterium kansasii 6509/96 after 14 days; assay type: functional; details: 6509/96, 336 h; outline: as §2
# [9] = test system: Pseudomonas aeruginosa; test: Antibacterial activity against Pseudomonas aeruginosa CCM 1961 after 48 hrs by microdilution broth method; assay type: functional; details: CCM 1961, 48 h; outline: as §3
# [10] = test system: Trichophyton mentagrophytes; test: Antifungal activity against Trichophyton mentagrophytes 445 after 24 hrs by microdilution broth method; assay type: functional; details: Trichophyton mentagrophytes, 445, 24 h
# [11] = test system: Mycobacterium kansasii; test: Antimycobacterial activity against Mycobacterium kansasii 235/80 after 21 days; assay type: functional; details: 235/80, 504 h; outline: as §2
# [12] = test system: Mycobacterium kansasii; test: Antimycobacterial activity against Mycobacterium kansasii 235/80 after 7 days; assay type: functional; details: 235/80, 168 h; outline: as §2
# [13] = test system: Staphylococcus aureus; test: Antibacterial activity against Staphylococcus aureus CCM 4516/08 after 24 hrs by microdilution broth method; assay type: functional; details: CCM 4516/08, 24 h
# [14] = test system: HepG2; test: Cytotoxicity against human HepG2 cells after 24 hrs […]; assay type: cell-based; details: HepG2, 24 h
# [15] = test system: Staphylococcus aureus; test: Antibacterial activity against methicillin-resistant Staphylococcus aureus H 5996/08 after 48 hrs by microdilution broth method; assay type: functional; details: H 5996/08, 48 h
# [16] = test system: Enterococcus sp.; test: Antibacterial activity against Enterococcus sp. J 14365/08 after 48 hrs by microdilution broth method; assay type: functional; details: J 14365/08, 48 h; outline: as §3
# [17] = test system: Mycobacterium tuberculosis; test: Antimycobacterial activity against Mycobacterium tuberculosis H37Rv 331/88 after 14 days; assay type: functional; details: H37Rv 331/88, 336 h
# [18] = test system: Aspergillus fumigatus; test: Antifungal activity against Aspergillus fumigatus 231 after 24 hrs by microdilution broth method; assay type: functional; details: Aspergillus fumigatus, 231, 24 h; outline: as §1
# [19] = test system: Nakaseomyces glabratus; test: Antifungal activity against Candida glabrata 20/I after 48 hrs by microdilution broth method; assay type: functional; outline: as §1
# [20] = test system: Mycobacterium avium; test: Antimycobacterial activity against Mycobacterium avium 330/80 after 14 days; assay type: functional; details: 330/80, 336 h
# [21] = test system: Candida albicans; test: Antifungal activity against Candida albicans ATCC 44859 after 24 hrs by microdilution broth method; assay type: functional; details: ATCC 44859, 24 h; outline: as §1
# [22] = test system: Enterococcus sp.; test: Antibacterial activity against Enterococcus sp. J 14365/08 after 24 hrs by microdilution broth method; assay type: functional; details: J 14365/08, 24 h; outline: as §3
# [23] = test system: Klebsiella pneumoniae; test: Antibacterial activity against ESBL-positive Klebsiella pneumoniae J 14368/08 after 48 hrs by microdilution broth method; assay type: functional; details: J 14368/08, 48 h; outline: as §3
# [24] = test system: Escherichia coli; test: Antibacterial activity against Escherichia coli CCM4517 after 48 hrs by microdilution broth method; assay type: functional; details: CCM4517, 48 h; outline: as §3
# [25] = test system: Escherichia coli; test: Antibacterial activity against Escherichia coli CCM4517 after 24 hrs by microdilution broth method; assay type: functional; details: CCM4517, 24 h; outline: as §3
# [26] = test system: Pichia kudriavzevii; test: Antifungal activity against Candida krusei E28 after 24 hrs by microdilution broth method; assay type: functional; details: E28, 24 h; outline: as §1
# [27] = test system: Mycobacterium kansasii; test: Antimycobacterial activity against Mycobacterium kansasii 235/80 after 14 days; assay type: functional; details: 235/80, 336 h; outline: as §2
# [28] = test system: Lichtheimia corymbifera; test: Antifungal activity against Absidia corymbifera 272 after 48 hrs by microdilution broth method; assay type: functional; details: Lichtheimia corymbifera, 272, 48 h; outline: as §1
# [29] = test system: Mycobacterium kansasii; test: Antimycobacterial activity against Mycobacterium kansasii 6509/96 after 21 days; assay type: functional; details: 6509/96, 504 h; outline: as §2
# [30] = test system: Staphylococcus aureus; test: Antibacterial activity against methicillin-resistant Staphylococcus aureus H 5996/08 after 24 hrs by microdilution broth method; assay type: functional; details: H 5996/08, 24 h
# [31] = test system: Candida tropicalis; test: Antifungal activity against Candida tropicalis 156 after 48 hrs by microdilution broth method; assay type: functional; details: Candida tropicalis, 156, 48 h; outline: as §1
# [32] = test system: Trichophyton mentagrophytes; test: Antifungal activity against Trichophyton mentagrophytes 445 after 48 hrs by microdilution broth method; assay type: functional; details: Trichophyton mentagrophytes, 445, 48 h
# [33] = test system: Klebsiella pneumoniae; test: Antibacterial activity against Klebsiella pneumoniae D 11750/08 after 24 hrs by microdilution broth method; assay type: functional; details: D 11750/08, 24 h; outline: as §3
# [34] = test system: Trichosporon asahii; test: Antifungal activity against Trichosporon asahii 1188 after 48 hrs by microdilution broth method; assay type: functional; details: Trichosporon asahii, 1188, 48 h; outline: as §1
# [35] = test system: Pseudomonas aeruginosa; test: Antibacterial activity against Pseudomonas aeruginosa CCM 1961 after 24 hrs by microdilution broth method; assay type: functional; details: CCM 1961, 24 h; outline: as §3
# [36] = test system: Trichosporon asahii; test: Antifungal activity against Trichosporon asahii 1188 after 24 hrs by microdilution broth method; assay type: functional; details: Trichosporon asahii, 1188, 24 h; outline: as §1
# [37] = test system: Klebsiella pneumoniae; test: Antibacterial activity against ESBL-positive Klebsiella pneumoniae J 14368/08 after 24 hrs by microdilution broth method; assay type: functional; details: J 14368/08, 24 h; outline: as §3
# [38] = test system: Staphylococcus aureus; test: Antibacterial activity against Staphylococcus aureus CCM 4516/08 after 48 hrs by microdilution broth method; assay type: functional; details: CCM 4516/08, 48 h
# [39] = test system: Candida albicans; test: Antifungal activity against Candida albicans ATCC 44859 after 48 hrs by microdilution broth method; assay type: functional; details: ATCC 44859, 48 h; outline: as §1
# [40] = test system: Aspergillus fumigatus; test: Antifungal activity against Aspergillus fumigatus 231 after 48 hrs by microdilution broth method; assay type: functional; details: Aspergillus fumigatus, 231, 48 h; outline: as §1
# [41] = test system: Staphylococcus epidermidis; test: Antibacterial activity against Staphylococcus epidermidis H 6966/08 after 48 hrs by microdilution broth method; assay type: functional; details: H 6966/08, 48 h; outline: as §3
# [42] = test system: Staphylococcus epidermidis; test: Antibacterial activity against Staphylococcus epidermidis H 6966/08 after 24 hrs by microdilution broth method; assay type: functional; details: H 6966/08, 24 h; outline: as §3
# [43] = test system: Nakaseomyces glabratus; test: Antifungal activity against Candida glabrata 20/I after 24 hrs by microdilution broth method; assay type: functional; outline: as §1
# [44] = test system: Pichia kudriavzevii; test: Antifungal activity against Candida krusei E28 after 48 hrs by microdilution broth method; assay type: functional; details: E28, 48 h; outline: as §1
smiles,measurement,setting,value
O=C(Nc1ccc(Cl)c(Cl)c1)c1ccc([N+](=O)[O-])cc1O,MIC,[1],125 µM
same,MIC,[2],31.2 µM
same,MIC,[3],62.5 µM
same,MIC,[4],8 µM
same,MIC,[5],8 µM
same,MIC,[6],> 500 µM
same,Selectivity Index,[7],0.175
same,MIC,[8],16 µM
same,MIC,[9],> 500 µM
same,MIC,[10],125 µM
same,MIC,[11],8 µM
same,MIC,[12],4 µM
same,MIC,[13],3.9 µM
same,IC50,[14],1.4 µM
same,MIC,[15],1.95 µM
same,MIC,[16],500 µM
same,MIC,[17],4 µM
same,MIC,[18],31.2 µM
same,MIC,[19],62.5 µM
same,MIC,[20],32 µM
same,MIC,[21],62.5 µM
same,MIC,[22],125 µM
same,MIC,[23],> 500 µM
same,MIC,[24],> 500 µM
same,MIC,[25],> 500 µM
same,MIC,[26],7.81 µM
same,MIC,[27],8 µM
same,MIC,[28],31.2 µM
same,MIC,[29],16 µM
same,MIC,[30],1.95 µM
same,MIC,[31],> 250 µM
same,MIC,[32],125 µM
same,MIC,[33],> 500 µM
same,MIC,[34],15.6 µM
same,MIC,[35],> 500 µM
same,MIC,[36],7.81 µM
same,MIC,[37],> 500 µM
same,MIC,[38],3.9 µM
same,MIC,[39],62.5 µM
same,MIC,[40],31.2 µM
same,MIC,[41],1.95 µM
same,MIC,[42],1.95 µM
same,MIC,[43],31.2 µM
same,MIC,[44],15.6 µM
